In data set [1] the target is Mitogen-activated protein kinase 14 (Homo sapiens, UniProt Q16539). The data set can be described thus: Inhibition of GST-fused p38alpha expressed in Escherichia coli. A digest of the protocol:
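GST-tagged p38 and MEK6 at the N-terminus, purified from E. coli. Reaction ran 60 min at rt, was EDTA-quenched, and was read with streptavidin SPA beads. IC50 was fitted from % inhibition against ±EDTA controls. Values are means of >2 experiments.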

Data set [2] is described as follows: Metabolic stability in rat liver S9 microsomal fraction assessed as parent compound turnover after 30 mins. Type of data set: ADME, subcellular. The following applies: read-out: Stability. The essentials: (§1)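 Test compound was incubated with liver S9 fraction (5 mg protein/mL) for 30 min. Read-out is % turnover of parent compound. Values are means of ≥2 incubations.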

Data set [3] in a line: Metabolic stability in dog liver S9 microsomal fraction assessed as parent compound turnover after 30 mins. The following applies: read-out: Stability. Type of data set: ADME, subcellular, Canis lupus familiaris. A digest of the protocol: as §1
Data set [4] in a line: Clearance in Lewis rat at 1 mg/kg, iv. Type of data set: ADME, organism-based. Also noted: dose 1 mg/kg, route intravenous. The note with it: in vivo.
Data set [5] can be described thus: Volume of distribution at steady state in Lewis rat at 1 mg/kg, iv. Details: dose 1 mg/kg, route intravenous. Type of data set: ADME, organism-based. The note with it: in vivo, read-out: Vdss.
The nature of data set [6]: Half life in Lewis rat at 1 mg/kg, iv. Format: ADME, organism-based. Details: dose 1 mg/kg, route intravenous. The following applies: in vivo.
Data set [7] can be described thus: AUC in Lewis rat at 1 mg/kg, iv. Format: ADME, organism-based. Also noted: dose 1 mg/kg, route intravenous. The following applies: plasma.
A short description of data set [8]: Bioavailability in Lewis rat at 1 mg/kg, iv. Type of data set: ADME, organism-based. The following applies: in vivo.
Data set [9] can be described thus: Clearance in Beagle dog at 1 mg/kg, iv. Type of data set: ADME, organism-based, Canis lupus familiaris. Details: dose 1 mg/kg, route intravenous. The following applies: in vivo.
Data set [10] can be described thus: Volume of distribution at steady state in Beagle dog at 1 mg/kg, iv. Type of data set: ADME, organism-based, Canis lupus familiaris. Also noted: dose 1 mg/kg, route intravenous. The following applies: in vivo, read-out: Vdss.
Data set [11] is described as follows: Half life in Beagle dog at 1 mg/kg, iv. The note with it: in vivo. Format: ADME, organism-based, Canis lupus familiaris. Also noted: dose 1 mg/kg, route intravenous.
A short description of data set [12]: AUC in Beagle dog at 1 mg/kg, iv. Format: ADME, organism-based, Canis lupus familiaris. Also noted: dose 1 mg/kg, route intravenous. The note with it: plasma.
Data set [13] can be described thus: Bioavailability in Beagle dog at 1 mg/kg, iv. Format: ADME, organism-based, Canis lupus familiaris. The note with it: in vivo.
The test system of a further data set is Mus musculus. As to the kind of experiment: Inhibition of LPS-induced TNF production in mouse at 30 mg/kg, po. Type of data set: functional.
The test system of another data set is PBMC. As to the kind of experiment: Inhibition of LPS-induced TNF release in human PBMC. Type of data set: functional, cell-based.
Data set [14] in a line: Clearance in Lewis rat at 5 mg/kg, iv. Type of data set: ADME, organism-based. Details: dose 5 mg/kg, route intravenous. The note with it: in vivo.
A short description of data set [15]: Volume of distribution at steady state in Lewis rat at 5 mg/kg, iv. The following applies: in vivo, read-out: Vdss. Details: dose 5 mg/kg, route intravenous. Format: ADME, organism-based.
A short description of data set [16]: Half life in Lewis rat at 5 mg/kg, iv. The note with it: in vivo. Also noted: dose 5 mg/kg, route intravenous. Type of data set: ADME, organism-based.
Data set [17] can be described thus: AUC in Lewis rat at 5 mg/kg, iv. Type of data set: ADME, organism-based. Details: dose 5 mg/kg, route intravenous. The note with it: plasma.
Data set [18] can be described thus: Bioavailability in Lewis rat at 5 mg/kg, iv. Format: ADME, organism-based. The following applies: in vivo.
In data set [19] the target is Glycogen synthase kinase-3 beta (Homo sapiens, UniProt P49841). The data set can be described thus: Inhibition of GSK3-beta.
Glycogen synthase kinase-3 beta, sequence (P49841 whole entry): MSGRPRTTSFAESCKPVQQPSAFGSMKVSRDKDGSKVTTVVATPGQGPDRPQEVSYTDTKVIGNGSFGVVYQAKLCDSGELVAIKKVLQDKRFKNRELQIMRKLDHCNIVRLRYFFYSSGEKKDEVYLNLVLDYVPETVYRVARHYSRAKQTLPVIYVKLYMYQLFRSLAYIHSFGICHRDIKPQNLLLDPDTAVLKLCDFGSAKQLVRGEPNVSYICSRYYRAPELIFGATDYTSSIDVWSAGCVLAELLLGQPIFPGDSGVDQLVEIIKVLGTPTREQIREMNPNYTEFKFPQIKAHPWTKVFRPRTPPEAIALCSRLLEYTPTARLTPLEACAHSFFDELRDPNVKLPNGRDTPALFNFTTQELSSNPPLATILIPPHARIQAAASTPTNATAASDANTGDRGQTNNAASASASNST
Data set [20] has as its target RAC-gamma serine/threonine-protein kinase (Homo sapiens, UniProt Q9Y243). As to the kind of experiment: Inhibition of AKT3.
For data set [21], the target named is Cyclin-dependent kinase 2 (Homo sapiens, UniProt P24941). The data set can be described thus: Inhibition of CDK2/CyclinA.
Data set [22] deals with Macrophage colony-stimulating factor 1 receptor (Homo sapiens, UniProt P07333). As to the kind of experiment: Inhibition of C-FMS.
Macrophage colony-stimulating factor 1 receptor, sequence (P07333 whole entry): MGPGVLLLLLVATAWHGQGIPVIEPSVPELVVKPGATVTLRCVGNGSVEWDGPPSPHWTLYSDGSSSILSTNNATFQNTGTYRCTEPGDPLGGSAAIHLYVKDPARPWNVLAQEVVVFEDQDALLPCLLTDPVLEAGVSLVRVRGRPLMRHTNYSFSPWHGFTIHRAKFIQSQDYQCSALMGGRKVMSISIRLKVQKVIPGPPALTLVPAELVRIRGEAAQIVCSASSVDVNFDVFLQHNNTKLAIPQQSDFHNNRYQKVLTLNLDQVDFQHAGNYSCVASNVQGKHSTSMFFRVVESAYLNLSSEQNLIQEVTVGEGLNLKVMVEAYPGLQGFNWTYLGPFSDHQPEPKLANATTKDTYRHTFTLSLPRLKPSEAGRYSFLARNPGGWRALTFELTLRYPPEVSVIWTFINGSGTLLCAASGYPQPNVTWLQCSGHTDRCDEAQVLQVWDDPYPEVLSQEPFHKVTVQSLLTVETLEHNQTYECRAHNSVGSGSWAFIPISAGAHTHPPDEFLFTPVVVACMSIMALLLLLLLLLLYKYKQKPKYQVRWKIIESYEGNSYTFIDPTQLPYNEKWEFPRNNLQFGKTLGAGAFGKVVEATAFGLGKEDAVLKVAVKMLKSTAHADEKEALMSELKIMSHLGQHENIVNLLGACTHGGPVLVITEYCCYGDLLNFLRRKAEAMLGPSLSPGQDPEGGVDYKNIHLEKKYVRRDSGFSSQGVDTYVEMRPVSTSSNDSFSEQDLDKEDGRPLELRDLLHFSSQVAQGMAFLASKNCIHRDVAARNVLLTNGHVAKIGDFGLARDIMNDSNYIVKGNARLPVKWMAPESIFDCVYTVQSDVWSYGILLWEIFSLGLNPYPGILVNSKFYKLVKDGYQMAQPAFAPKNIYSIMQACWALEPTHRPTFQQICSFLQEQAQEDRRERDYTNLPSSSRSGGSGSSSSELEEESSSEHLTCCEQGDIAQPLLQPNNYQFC
Data set [23] concerns the target Receptor tyrosine-protein kinase erbB-2 (Homo sapiens, UniProt P04626). The data set can be described thus: Inhibition of ERBB2.
Data set [24] deals with Receptor tyrosine-protein kinase erbB-4 (Homo sapiens, UniProt Q15303). The data set can be described thus: Inhibition of ERBB4.
Receptor tyrosine-protein kinase erbB-4, sequence (Q15303 whole entry): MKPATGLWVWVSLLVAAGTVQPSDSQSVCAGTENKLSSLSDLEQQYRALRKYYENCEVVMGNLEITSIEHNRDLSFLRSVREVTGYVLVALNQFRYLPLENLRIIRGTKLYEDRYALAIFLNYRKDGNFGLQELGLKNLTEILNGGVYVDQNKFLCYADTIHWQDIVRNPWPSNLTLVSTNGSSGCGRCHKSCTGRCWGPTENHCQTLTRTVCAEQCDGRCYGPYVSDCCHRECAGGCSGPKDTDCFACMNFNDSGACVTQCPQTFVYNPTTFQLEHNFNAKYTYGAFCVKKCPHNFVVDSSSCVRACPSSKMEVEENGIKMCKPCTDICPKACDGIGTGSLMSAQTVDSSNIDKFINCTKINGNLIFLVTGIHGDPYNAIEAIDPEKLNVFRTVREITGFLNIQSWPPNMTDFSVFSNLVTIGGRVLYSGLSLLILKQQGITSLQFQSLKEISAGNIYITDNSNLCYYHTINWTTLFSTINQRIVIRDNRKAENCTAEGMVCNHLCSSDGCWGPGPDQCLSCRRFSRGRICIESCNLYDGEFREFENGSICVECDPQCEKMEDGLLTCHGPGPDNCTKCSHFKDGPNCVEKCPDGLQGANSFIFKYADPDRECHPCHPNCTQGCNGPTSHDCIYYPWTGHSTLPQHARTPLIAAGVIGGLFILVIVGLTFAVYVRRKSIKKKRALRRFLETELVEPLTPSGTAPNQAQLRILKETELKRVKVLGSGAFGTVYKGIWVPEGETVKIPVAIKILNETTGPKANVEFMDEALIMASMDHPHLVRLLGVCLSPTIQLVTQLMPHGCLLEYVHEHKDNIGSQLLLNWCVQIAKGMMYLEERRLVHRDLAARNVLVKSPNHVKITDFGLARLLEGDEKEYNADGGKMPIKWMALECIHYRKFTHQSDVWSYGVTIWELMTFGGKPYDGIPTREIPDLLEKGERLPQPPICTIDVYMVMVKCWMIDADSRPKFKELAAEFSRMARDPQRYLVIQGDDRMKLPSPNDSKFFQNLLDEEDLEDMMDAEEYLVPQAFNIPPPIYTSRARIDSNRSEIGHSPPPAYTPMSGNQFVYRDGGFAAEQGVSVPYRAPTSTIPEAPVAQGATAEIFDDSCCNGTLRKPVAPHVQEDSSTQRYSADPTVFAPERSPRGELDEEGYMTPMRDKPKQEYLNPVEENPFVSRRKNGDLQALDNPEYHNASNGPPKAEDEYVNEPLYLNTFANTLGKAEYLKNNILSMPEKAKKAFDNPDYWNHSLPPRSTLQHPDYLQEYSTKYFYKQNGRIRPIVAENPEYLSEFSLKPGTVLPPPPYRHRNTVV
Data set [25] has as its target [Pyruvate dehydrogenase (acetyl-transferring)] kinase isozyme 4, mitochondrial (Homo sapiens, UniProt Q16654). The data set can be described thus: Inhibition of PDHK4.
In the next data set the target is Angiopoietin-1 receptor (Homo sapiens, UniProt Q02763). As to the kind of experiment: Inhibition of TIE2.
Angiopoietin-1 receptor, sequence (Q02763 whole entry): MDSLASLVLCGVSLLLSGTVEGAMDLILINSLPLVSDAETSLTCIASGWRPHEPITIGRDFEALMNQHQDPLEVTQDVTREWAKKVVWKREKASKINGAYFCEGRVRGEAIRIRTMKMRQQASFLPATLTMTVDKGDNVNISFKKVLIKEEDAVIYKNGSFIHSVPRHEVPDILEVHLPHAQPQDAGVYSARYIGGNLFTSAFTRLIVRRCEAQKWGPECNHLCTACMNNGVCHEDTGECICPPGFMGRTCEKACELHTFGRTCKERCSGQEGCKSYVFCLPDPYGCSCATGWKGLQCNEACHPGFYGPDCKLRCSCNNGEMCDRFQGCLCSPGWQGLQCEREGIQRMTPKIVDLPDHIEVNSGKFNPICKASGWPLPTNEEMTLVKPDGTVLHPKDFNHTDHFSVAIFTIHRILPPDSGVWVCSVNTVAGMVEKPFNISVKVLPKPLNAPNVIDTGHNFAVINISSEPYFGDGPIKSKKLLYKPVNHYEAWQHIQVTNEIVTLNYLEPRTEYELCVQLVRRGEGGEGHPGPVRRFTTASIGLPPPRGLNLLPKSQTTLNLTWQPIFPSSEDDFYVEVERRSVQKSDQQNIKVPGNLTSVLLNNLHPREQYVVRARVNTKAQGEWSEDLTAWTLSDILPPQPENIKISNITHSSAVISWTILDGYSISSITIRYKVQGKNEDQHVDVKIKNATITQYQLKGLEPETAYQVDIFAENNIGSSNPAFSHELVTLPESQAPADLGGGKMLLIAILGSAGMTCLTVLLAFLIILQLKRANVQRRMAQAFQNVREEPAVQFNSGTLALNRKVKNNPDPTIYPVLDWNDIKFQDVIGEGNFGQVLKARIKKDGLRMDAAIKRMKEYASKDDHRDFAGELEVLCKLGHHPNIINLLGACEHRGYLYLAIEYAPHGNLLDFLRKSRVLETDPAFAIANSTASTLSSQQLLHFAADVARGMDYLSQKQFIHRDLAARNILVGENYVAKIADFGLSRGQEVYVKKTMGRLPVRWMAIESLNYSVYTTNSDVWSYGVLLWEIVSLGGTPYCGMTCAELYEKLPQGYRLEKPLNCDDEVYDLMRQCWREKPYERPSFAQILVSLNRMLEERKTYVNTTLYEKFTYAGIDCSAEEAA
Data set [26] addresses Vascular endothelial growth factor receptor 2 (Homo sapiens, UniProt P35968). The data set can be described thus: Inhibition of VEGFR2.

Experimental findings from ChEMBL document CHEMBL1152233, “The identification of pyrazolo[1,5-a]pyridines as potent p38 kinase inhibitors” (Bioorg Med Chem Lett, 2008) are described below.

Bounds are passed on as bounds.

Mitogen-activated protein kinase 14, sequence (Q16539 whole entry, the tested form may be a part): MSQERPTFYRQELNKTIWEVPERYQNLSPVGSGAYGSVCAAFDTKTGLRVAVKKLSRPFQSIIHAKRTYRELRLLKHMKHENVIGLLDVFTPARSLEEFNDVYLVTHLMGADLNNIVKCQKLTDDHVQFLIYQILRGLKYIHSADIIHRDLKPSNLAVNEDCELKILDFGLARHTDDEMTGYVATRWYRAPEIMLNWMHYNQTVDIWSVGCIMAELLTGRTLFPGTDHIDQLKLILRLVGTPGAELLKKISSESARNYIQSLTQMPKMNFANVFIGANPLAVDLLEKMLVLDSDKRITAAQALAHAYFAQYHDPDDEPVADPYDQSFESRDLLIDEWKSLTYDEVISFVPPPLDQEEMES
RAC-gamma serine/threonine-protein kinase, sequence (Q9Y243 whole entry): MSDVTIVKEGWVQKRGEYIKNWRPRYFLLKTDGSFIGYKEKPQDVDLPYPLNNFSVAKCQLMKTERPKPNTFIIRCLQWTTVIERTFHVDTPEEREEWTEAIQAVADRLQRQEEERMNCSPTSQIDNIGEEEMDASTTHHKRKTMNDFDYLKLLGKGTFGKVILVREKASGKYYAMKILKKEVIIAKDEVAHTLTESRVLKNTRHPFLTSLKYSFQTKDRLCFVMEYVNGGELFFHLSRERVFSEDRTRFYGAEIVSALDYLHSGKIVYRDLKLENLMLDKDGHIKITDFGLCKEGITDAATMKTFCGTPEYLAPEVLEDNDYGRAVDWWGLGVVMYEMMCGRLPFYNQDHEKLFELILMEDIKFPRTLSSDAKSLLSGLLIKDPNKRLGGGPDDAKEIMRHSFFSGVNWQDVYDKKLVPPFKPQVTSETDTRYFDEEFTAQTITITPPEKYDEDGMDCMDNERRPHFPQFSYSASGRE
[Pyruvate dehydrogenase (acetyl-transferring)] kinase isozyme 4, mitochondrial, sequence (Q16654 whole entry): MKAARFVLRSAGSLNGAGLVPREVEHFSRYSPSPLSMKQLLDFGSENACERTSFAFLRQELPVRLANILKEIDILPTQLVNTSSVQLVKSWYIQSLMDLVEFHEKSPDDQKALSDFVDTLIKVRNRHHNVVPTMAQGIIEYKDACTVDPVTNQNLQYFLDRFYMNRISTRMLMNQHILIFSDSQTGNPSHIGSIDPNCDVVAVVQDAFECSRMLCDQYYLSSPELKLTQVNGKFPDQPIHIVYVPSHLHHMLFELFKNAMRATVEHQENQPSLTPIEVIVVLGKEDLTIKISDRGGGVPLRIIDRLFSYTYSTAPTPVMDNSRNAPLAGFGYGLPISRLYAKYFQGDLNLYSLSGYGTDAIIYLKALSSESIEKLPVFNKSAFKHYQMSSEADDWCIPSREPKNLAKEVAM

By IC50 is commonly meant the concentration that gives 50% inhibition. A lower IC50 goes with higher potency. By clearance is commonly meant the rate of elimination divided by the concentration. Broadly, the half-life is how long it takes for the measured level to halve. For orientation: AUC means the area under the concentration-time curve, a measure of exposure. A low value points to less exposure. As a reminder, the bioavailability is the share of a dose that reaches the circulation, judged against a reference dose that is usually intravenous. The low end stands for little systemic uptake, the high end for much systemic uptake. `Fc1ccc(-c2nn3c(OCC(F)(F)F)cccc3c2-c2ccncc2)cc1`: the IC50 in [1] is 70 nM. The metabolised at 0.5 h in [2] and in data set [3] was 0% throughout. For the same compound, the clearance worked out at 40 mL/min/kg in [4] and 17 mL/min/kg in data set [9]. Moreover, the Vd in data set [5] was 5.4 L/kg; in data set [10], 8.2 L/kg. The half-life in [6] is 2.1 h; in data set [11], 6.5 h. The AUC in data set [7] worked out at 500 ng·h/mL; in [12], 1500 ng·h/mL. In addition, the bioavailability in data set [8] was found to be 72%; in data set [13], 32%.
In [1], `Fc1ccc(-c2nn3c(Cl)cccc3c2-c2ccncc2)cc1` gave an IC50 of 150 nM. Further, the metabolised at 0.5 h in [2] is 37%; in data set [3] it was 84%.
A word on the inhibition in vivo: it is the share of the control response that was lost under treatment. The low end stands for a response near the control, the high end for a response far below the control. In turn, `Fc1ccc(-c2nn3ccccc3c2-c2ccncc2)cc1` [GW434756X] showed an inhibition in vivo at 30 mg/kg in the data set on Mus musculus of 65%. The IC50 with PBMC was 300 nM; in [1], 120 nM; in [19], 2200 nM; in data set [20], above 10000 nM; in data set [21] it was above 10000 nM; in data set [22], above 10000 nM. Moreover, the IC50 (in [23]; in data set [24]; in data set [25]; on Angiopoietin-1 receptor; in [26]) was above 10000 nM throughout. For the same compound, the metabolised at 0.5 h in data set [2] is 27%; in [3] it was 81%. Moreover, the clearance in data set [14] is 49 mL/min/kg; in [9], 34 mL/min/kg. The Vd was found to be 3.2 L/kg in data set [15] and 3.8 L/kg in data set [10]. For the same compound, the half-life in [16] is 1.2 h; in data set [11], 1.9 h. The AUC was 1700 ng·h/mL in [17] and 500 ng·h/mL in data set [12]. Further, the bioavailability in data set [18] came to 50%; in data set [13] it was 18%.
`Fc1ccc(-c2nn3cccc(F)c3c2-c2ccncc2)cc1` had an IC50 in data set [1] of 240 nM. Also, the results for the metabolised at 0.5 h in data set [2] and in [3] were 21% and 39%, respectively.
With `Cc1ccn2nc(-c3ccc(F)cc3)c(-c3ccncc3)c2c1`, inhibition in data set [1] was half-maximal at 160 nM (IC50). The metabolised at 0.5 h in data set [2] amounted to 60%. The compound also yielded a clearance in data set [4] of 83 mL/min/kg. Further, in data set [5], the Vd was 2 L/kg. The compound further showed a half-life in data set [6] of 1.2 h. In addition, in [7], the AUC worked out at 200 ng·h/mL.
Compound `Cc1ccc2c(-c3ccncc3)c(-c3ccc(F)cc3)nn2c1` came in with an IC50 in data set [1] of 150 nM. In addition, the values for the metabolised at 0.5 h in [2] and in data set [3] were 99% and 81%, respectively.
As for `Fc1ccc(-c2nn3cc(C(F)(F)F)ccc3c2-c2ccncc2)cc1`, the IC50 in data set [1] worked out at 200 nM. Moreover, the metabolised at 0.5 h in [2] and in data set [3] was 0% in each case. In addition, the clearance in data set [4] amounted to 34 mL/min/kg. For the same compound, the Vd in data set [5] is 5.4 L/kg. In data set [6], this compound had a half-life of 2.5 h. The AUC in data set [7] stood at 500 ng·h/mL. In data set [8], the bioavailability turned out to be 84%.
For the compound `Fc1ccc(-c2nn3cc(F)ccc3c2-c2ccncc2)cc1`, the IC50 in data set [1] was 160 nM. Moreover, the results for the metabolised at 0.5 h in data set [2] and in data set [3] were 1% and 23%, respectively.
The compound `N#Cc1ccc2c(-c3ccncc3)c(-c3ccc(F)cc3)nn2c1` gave an IC50 in data set [1] of 140 nM.
In turn, `Fc1ccc(-c2nn3c(OC4CCCC4)cccc3c2-c2ccncc2)cc1` registered an IC50 in [1] of 170 nM. For the same compound, the metabolised at 0.5 h in data set [2] stood at 8%; in data set [3] it was 18%.
With `CCOc1cccc2c(-c3ccncc3)c(-c3ccc(F)cc3)nn12`, the IC50 in [1] was found to be 50 nM.
`Cc1cccc2c(-c3ccncc3)c(-c3ccc(F)cc3)nn12` displayed an IC50 in [1] of 150 nM. For the same compound, the metabolised at 0.5 h came to 43% in data set [2] and 93% in [3].
`Cc1cccn2nc(-c3ccc(F)cc3)c(-c3ccncc3)c12` came in with an IC50 in [1] of 280 nM.
Same read-out and setting: next, `Fc1ccc(-c2nn3cc(Cl)ccc3c2-c2ccncc2)cc1`: 150 nM.
